# Results collected from several papers.
# Each line is one published result; the experiments were not run side by side. pEC50, pIC50, pKd, pKi: −log10 of the molar value.
# CHRM1: Muscarinic acetylcholine receptor M1 (CHRM1, Homo sapiens, UniProt P11229)
SMILES,target,test,test system,conditions,measurement,value
CC(=O)[C@@]1(O)CC[C@H]2[C@@H]3C=C(Cl)C4=CC(=O)[C@@H]5C[C@@H]5[C@]4(C)[C@H]3CC[C@@]21C,"Progesterone receptor (PGR, Homo sapiens, UniProt P06401)",enzyme activity,,,pIC50,8.52
N[C@@H](C[C@]1(C(=O)O)C[C@H]2OC[C@@H](O)[C@@H](O)[C@H]2O1)C(=O)O,"Glutamate receptor ionotropic, kainate 3 (Rattus norvegicus, UniProt P42264, F446Y)","ligand displacement, radioligand",,,pKi,6.26
N#C[C@H](C[C@@H]1CCCNC1=O)NC(=O)[C@H](CC1CC1)NC(=O)c1cc2cccc(Cl)c2[nH]1,"Cytochrome P450 3A4 (CYP3A4, Homo sapiens, UniProt P08684)","enzyme activity, inhibitor","human, liver microsomes",midazolam probe,pIC50,4.16
CC(C)C[C@H](NC(=O)[C@H](Cc1ccccc1)NC(=O)c1cnccn1)B(O)O,"Chymase (CMA1, Homo sapiens, UniProt P23946)","enzyme activity, inhibitor",,,pIC50,5.33
CC[C@H](C)[C@H](NC(=O)[C@H](CCCNC(=N)N)NC(=O)[C@H](CCCCN)NC(=O)[C@@H]1CCCN1C(=O)[C@@H](N)Cc1c[nH]c2ccccc12)C(=O)N[C@@H](C)C(=O)O,"N-terminal Xaa-Pro-Lys N-methyltransferase 1 (Homo sapiens, UniProt Q9BV86)","binding, ITC",,pH 7.5,pKd,4.33
CSCC[C@H](NC(=O)[C@@H](NC(=O)[C@@H](N)Cc1ccc(O)cc1)C(C)C)C(=O)NCC(=O)N[C@@H](Cc1c[nH]cn1)C(=O)O,"Melanocortin receptor 3 (Mus musculus, UniProt P33033)","reporter gene, agonist",,,pEC50,< 4.00
O=C(O)c1ccccc1-c1c2cc(Br)c(=O)cc-2oc2[c]([Hg+])c(O)c(Br)cc12,"Papain (Carica papaya, UniProt P00784)","binding, ITC",,,pKd,~1.41
N#Cc1c(N)nc(SCC(N)=O)c(C#N)c1-c1ccc(OCC2CC2)cc1,"Adenosine receptor A2b (ADORA2B, Homo sapiens, UniProt P29275)","ligand displacement in cells, radioligand",,,pIC50,6.11
COc1cc(C(=O)N2CC[C@@H](O)[C@@H](N)C2)cc2nc(-c3cc4ccccc4n3CC3CC3)n(C)c12,CHRM1,"calcium signal, agonist",,,pEC50,5.30
CC(C)[C@H](N)C(=O)N1CCC[C@H]1B(O)O,"Lysosomal Pro-X carboxypeptidase (PRCP, Homo sapiens, UniProt P42785)","enzyme activity, inhibitor",,,pIC50,4.30
CC(=O)N[C@@H](CC(C)C)C(=O)N[C@H](C(=O)N[C@@H](Cc1ccccc1)C(=O)N[C@@]1(C)CCCC=CCCC[C@@](C)(C(=O)N[C@@H](CCC(N)=O)C(=O)N[C@@H](CC(C)C)C(=O)N[C@H](C(=O)N[C@@H](CO)C(N)=O)[C@@H](C)O)NC(=O)[C@H](Cc2c[nH]c3ccccc23)NC(=O)[C@H](Cc2ccc(O)cc2)NC(=O)[C@H](CCC(=O)O)NC1=O)[C@@H](C)O,"E3 ubiquitin-protein ligase Mdm2 (MDM2, Homo sapiens, UniProt Q00987)","ligand displacement, FP",,,pIC50,7.31
COc1ccc(CCNC[C@H](O)c2ccc(O)cc2)cc1OC,"Beta-3 adrenergic receptor (ADRB3, Homo sapiens, UniProt P13945)",cell-free assay,,,pKi,5.68
c1cc(N2CCNCC2)c2cc[nH]c2c1,CHRM1,"ligand displacement, radioligand",,cell membranes,pKi,< 4.50
CC(C)C[C@H]1C(=O)N2CCC[C@H]2[C@]2(O)O[C@](NC(=O)[C@@H]3C=C4c5cccc6[nH]cc(c56)C[C@H]4N(C)C3)(C(C)C)C(=O)N12,"Solute carrier organic anion transporter family member 1B1 (SLCO1B1, Homo sapiens, UniProt Q9Y6L6)","transporter uptake, inhibitor, fluorescence",CHO,"30 min, pH 7.4",pIC50,6.10
O=P(O)(O)C(CCCc1cccc(Oc2ccccc2)c1)S(=O)(=O)O (centres unmarked),"4,4'-diapophytoene synthase (Staphylococcus aureus, UniProt A9JQL9)","enzyme activity, inhibitor",,,pKi,7.70
COC(=O)C1=CCCN(C)C1,"Acetyl-CoA acetyltransferase, mitochondrial (Homo sapiens, UniProt P24752)","enzyme activity, inhibitor",,,pIC50,~4.95
C[N+]1(C)CCC(OC(=O)C(c2ccccc2)c2ccccc2)CC1,CHRM1,"ligand displacement, radioligand",,,pIC50,8.33
